Assays:
[1] = Antiviral activity against Bovine viral diarrhea virus 1-NADL ATCC VR-534 infected in MDBK cells assessed as protection from virus-induced cytopathogenicity after 3 to 4 days by MTT method; type: functional, cell-based; settings: Bovine viral diarrhea virus isolates and strains, ATCC VR-534, MDBK
How it was run: (§1)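 Confluent monolayers grown overnight (BHK-21 at 5×10⁴ cells/well for YFV and Reo-1; MDBK at 3×10⁴ cells/well for BVDV). Infection at m.o.i. 0.01 for 2 h in maintenance MEM-Earle with 0.5% inactivated FBS, then serial compound dilutions added. Viability read by MTT after 3–4 days at 37 °C. EC50 taken from linear regression against untreated controls.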

[2] = tested on: Human alphaherpesvirus 1; test: Antiviral activity against Human herpesvirus 1 strain KOS ATCC VR- 1493 infected in Vero 76 cells after 3 days by plaque reduction assays; type: functional, organism-based; settings: Human alphaherpesvirus 1, KOS ATCC VR1493, Vero 76, 72 h
[3] = tested on: Human poliovirus 1 strain Sabin; test: Antiviral activity against Poliovirus 1 strain Sabin ATCC VR-1562 infected in Vero 76 cells after 2 days by plaque reduction assays; type: functional, organism-based; settings: Enterovirus C, ATCC VR-1562, Vero 76, 48 h
[4] = tested on: Vesicular stomatitis Indiana virus; test: Antiviral activity against Vesicular stomatitis Indiana virus ATCC VR 158 infected in Vero 76 cells after 2 days by plaque reduction assays; type: functional, organism-based; settings: ATCC VR 158, Vero 76, 48 h
[5] = Cytotoxicity against mock-infected African green monkey Vero 76 cells assessed as reduction in proliferation after 48 to 96 hrs by MTT method; type: cell-based; settings: chlorocebus sabaeus, Vero 76 cells (mock-infected)
How it was run: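 Vero-76 cells seeded at 4 × 10⁵ cells/mL in D-MEM with L-glutamine, kanamycin and 10% FBS. Incubated at 37 °C, 5% CO₂, with or without serial dilutions of compound; viability read by MTT after 48–96 h. Run in parallel with antiviral assays. CC50 obtained by linear regression of % of untreated control.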

[6] = tested on: Coxsackievirus B5; test: Antiviral activity against Coxsackievirus B5 Faulkner (ATCC VR-185) infected in Vero 76 cells after 3 days by plaque reduction assays; type: functional, organism-based; settings: Enterovirus B, Vero 76, 72 h
[7] = Antiviral activity against Human respiratory syncytial virus A2 ATCC VR-1540 infected in Vero 76 cells after 5 days by plaque reduction assays; type: functional, cell-based; settings: ATCC VR-1540, Vero 76, 120 h
[8] = Ratio of Cidofovir EC50 to compound EC50 for Vaccinia virus Lister ATCC VR-1549 infected in Vero 76 cells after 3 days by plaque reduction assays; type: functional
[9] = tested on: Yellow fever virus; test: Antiviral activity against Yellow fever virus 17D Stamaril Pasteur J07B01 infected in BHK21 cells assessed as protection from virus-induced cytopathogenicity after 3 to 4 days by MTT method; type: functional, cell-based; settings: Stamaril Pasteur J07B01, BHK-21; how it was run: as §1
[10] = Cytotoxicity against mock-infected hamster BHK21 cells assessed as reduction in proliferation after 72 hrs by MTT method; type: cell-based, Mesocricetus auratus, BHK-21
How it was run: (§2)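 MDBK and BHK cells seeded at 6 × 10⁵ and 1 × 10⁶ cells/mL respectively. Medium was MEM-Earle with L-glutamine, 1 mM pyruvate and kanamycin, plus 10% horse serum (MDBK) or 10% FBS (BHK). Cells exposed to serial compound dilutions at 37 °C, 5% CO₂; MTT viability read at 72 h. CC50 by linear regression versus untreated controls.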

[11] = Cytotoxicity against mock-infected bovine MDBK cells assessed as reduction in proliferation after 72 hrs by MTT method; type: cell-based, Bos taurus; settings: cattle; how it was run: as §2
[12] = Half life in plasma (unknown origin); type: ADME, cell-free; settings: unidentified
How it was run: (§3)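 Compound kept at 37 °C in pH 7.4 phosphate buffer (chemical) or plasma (enzymatic), sampled hourly. Plasma aliquots extracted with acetonitrile (1:2) and centrifuged 1000 g for 10 min. Supernatant or buffer analysed by reversed-phase HPLC, methanol/water 80:20, detection at 250 nm. Pseudo-first-order t½ taken from the slope of log remaining compound versus time.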

[13] = Cytotoxicity against mock-infected human MT4 cells assessed as reduction in proliferation after 96 hrs by MTT method; type: cell-based
How it was run: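 Exponentially growing MT-4 cells seeded at 1 × 10⁵ cells/mL in RPMI-1640 with 10% FBS, penicillin and streptomycin. Held 96 h at 37 °C, 5% CO₂ with or without serial compound dilutions; viability by MTT. Compounds dissolved in DMSO at 100 mM stock, then diluted in medium. CC50 by linear regression.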

[14] = Half life in pH 7.4 buffered solution; type: physicochemical; how it was run: as §3
[15] = Antiviral activity against Vaccinia virus Lister ATCC VR-1549 infected in Vero 76 cells after 3 days by plaque reduction assays; type: functional, cell-based; settings: ATCC VR-1549, Vero 76, 72 h
[16] = Antiviral activity against Simian virus 12 3651 (ATCC VR- 214) infected in BHK21 cells assessed as protection from virus-induced cytopathogenicity after 3 to 4 days by MTT method; type: functional, cell-based; settings: BHK-21; how it was run: as §1
[17] = tested on: Human immunodeficiency virus 1; test: Antiviral activity against HIV-13B infected in MT4 cells assessed as protection from virus-induced cytopathogenicity after 4 days by MTT method; type: functional, organism-based; settings: Human immunodeficiency virus 1, 3B, MT4, 96 h
How it was run: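 HIV-1 IIIB, taken from persistently infected H9/IIIB supernatant. MT-4 cells (1×10⁴/well) in RPMI with serial compound dilutions, infected with 100 CCID50 (m.o.i. 0.01). Viability by MTT after 4 days at 37 °C. EC50 = 50% protection from cytopathogenicity, by linear regression against untreated controls. Compounds kept as 100 mM DMSO stocks, diluted in medium.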

N#Cc1ccc(-c2nc3cc(Br)cnc3[nH]2)cc1
EC50 [1]: > 100 µM
EC50 [2]: 15 µM
EC50 [3]: > 73 µM
EC50 [4]: > 73 µM
CC50 [5]: 73 µM
EC50 [6]: > 73 µM
EC50 [7]: > 73 µM
Ratio EC50 [8]: 10
EC50 [9]: > 100 µM
CC50 at 72 h [10]: > 100 µM
CC50 at 72 h [11]: > 100 µM
half-life [12]: 120 min
CC50 at 96 h [13]: 53 µM
half-life [14]: > 240 min
EC50 [15]: 2000 nM
EC50 [16]: > 100 µM

CC(=O)c1ccc(-c2nc3cc(Br)cnc3[nH]2)cc1
EC50 [1]: > 100 µM
EC50 [2]: > 50 µM
EC50 [3]: > 50 µM
EC50 [4]: > 50 µM
CC50 [5]: 50 µM
EC50 [6]: > 50 µM
EC50 [7]: > 50 µM
EC50 [9]: > 100 µM
CC50 at 72 h [10]: > 100 µM
CC50 at 72 h [11]: > 100 µM
CC50 at 96 h [13]: 28 µM
EC50 [17]: 28 µM
EC50 [15]: > 50000 nM
EC50 [16]: > 100 µM

Reference: ChEMBL document CHEMBL3352401, “Synthesis and antiviral activity of new phenylimidazopyridines and N-benzylidenequinolinamines derived by molecular simplification of phenylimidazo[4,5-g]quinolines” (Eur J Med Chem, 2014)
